According to ChEMBL document CHEMBL3045123, “Isolation and identification of antifungal fatty acids from the basidiomycete Gomphus floccosus” (J Agric Food Chem, 2008):
Activity calls are given as the source filed them. The rule behind the calls is not given here.

Key:
[1] = tested on: Colletotrichum fragariae; experiment: Antifungal activity against Colletotrichum fragariae assessed as inhibition of fungal growth measured after 72 hr by 96-well microdilution assay; type: functional, organism-based
Outline: (§1)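 Conidia were harvested from 7-10 day PDA cultures grown at 24 °C with a 12 h photoperiod, filtered through Miracloth, and set to 1.0 × 10^6 conidia/mL by A625. Six-point microdilution broth format used final concentrations of 1, 3.3, 10, 33, 100 and 333 µM, with captan as standard. Growth was read at A620 at 0-72 h (Phomopsis also 120 and 144 h). Two experiments were pooled; IC50 was taken as 50% growth reduction.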

[2] = tested on: Colletotrichum acutatum; experiment: Antifungal activity against Colletotrichum acutatum assessed as inhibition of fungal growth at 20 ug measured after 4 to 5 days by direct bioautography; type: functional; conditions: read-out: DIZ
Outline: (§2)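 For TLC direct bioautography, developed plates were sprayed with a conidial suspension of the test fungus. Plates were incubated in a moisture chamber at 26 °C with a 12 h photoperiod. Zones of growth inhibition were measured as diameters 4-5 days after treatment and reported as mean zone dimensions (mm) ± SD.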

[3] = tested on: Phomopsis viticola; experiment: Antifungal activity against Phomopsis viticola assessed as inhibition of fungal growth measured after 144 hr by 96-well microdilution assay
[4] = tested on: Colletotrichum acutatum; experiment: Antifungal activity against Colletotrichum acutatum assessed as inhibition of fungal growth measured after 72 hr by 96-well microdilution assay; type: functional, organism-based; outline: as §1
[5] = tested on: Colletotrichum acutatum; experiment: Antifungal activity against Colletotrichum acutatum assessed as inhibition of fungal growth measured after 48 hr by 96-well microdilution assay; type: functional, organism-based; outline: as §1
[6] = tested on: Fusarium oxysporum; experiment: Antifungal activity against Fusarium oxysporum assessed as inhibition of fungal growth measured after 72 hr by 96-well microdilution assay; type: functional, organism-based; outline: as §1
[7] = tested on: Phomopsis obscurans; experiment: Antifungal activity against Phomopsis obscurans assessed as inhibition of fungal growth measured after 120 hr by 96-well microdilution assay; type: functional, organism-based; conditions: Paraphomopsis obscurans; outline: as §1
[8] = tested on: Colletotrichum fragariae; experiment: Antifungal activity against Colletotrichum fragariae assessed as inhibition of fungal growth at 20 ug measured after 4 to 5 days by direct bioautography; type: functional; conditions: read-out: DIZ; outline: as §2
[9] = tested on: Colletotrichum gloeosporioides; experiment: Antifungal activity against Colletotrichum gloeosporioides assessed as inhibition of fungal growth at 80 ug measured after 4 to 5 days by direct bioautography; type: functional; conditions: read-out: DIZ; outline: as §2
[10] = tested on: Botrytis cinerea; experiment: Antifungal activity against Botryotinia fuckeliana assessed as inhibition of fungal growth measured after 48 hr by 96-well microdilution assay; type: functional, organism-based; outline: as §1
[11] = tested on: Colletotrichum gloeosporioides; experiment: Antifungal activity against Colletotrichum gloeosporioides assessed as inhibition of fungal growth at 20 ug measured after 4 to 5 days by direct bioautography; type: functional; conditions: read-out: DIZ; outline: as §2
[12] = tested on: Fusarium oxysporum; experiment: Antifungal activity against Fusarium oxysporum assessed as inhibition of fungal growth measured after 48 hr by 96-well microdilution assay; type: functional, organism-based; outline: as §1
[13] = tested on: Colletotrichum fragariae; experiment: Antifungal activity against Colletotrichum fragariae assessed as inhibition of fungal growth measured after 48 hr by 96-well microdilution assay; type: functional, organism-based; outline: as §1
[14] = tested on: Botrytis cinerea; experiment: Antifungal activity against Botryotinia fuckeliana assessed as inhibition of fungal growth measured after 72 hr by 96-well microdilution assay; type: functional, organism-based; outline: as §1
[15] = tested on: Phomopsis viticola; experiment: Antifungal activity against Phomopsis viticola assessed as inhibition of fungal growth measured after 120 hr by 96-well microdilution assay
[16] = tested on: Colletotrichum fragariae; experiment: Antifungal activity against Colletotrichum fragariae assessed as inhibition of fungal growth at 80 ug measured after 4 to 5 days by direct bioautography; type: functional; conditions: read-out: DIZ; outline: as §2
[17] = tested on: Colletotrichum acutatum; experiment: Antifungal activity against Colletotrichum acutatum assessed as inhibition of fungal growth at 80 ug measured after 4 to 5 days by direct bioautography; type: functional; conditions: read-out: DIZ; outline: as §2
[18] = tested on: Colletotrichum gloeosporioides; experiment: Antifungal activity against Colletotrichum gloeosporioides assessed as inhibition of fungal growth measured after 72 hr by 96-well microdilution assay; type: functional, organism-based; outline: as §1
[19] = tested on: Colletotrichum gloeosporioides; experiment: Antifungal activity against Colletotrichum gloeosporioides assessed as inhibition of fungal growth measured after 48 hr by 96-well microdilution assay; type: functional, organism-based; outline: as §1
[20] = tested on: Phomopsis obscurans; experiment: Antifungal activity against Phomopsis obscurans assessed as inhibition of fungal growth measured after 144 hr by 96-well microdilution assay; type: functional, organism-based; conditions: Paraphomopsis obscurans; outline: as §1
[21] = tested on: Colletotrichum acutatum; experiment: Antifungal activity against Colletotrichum acutatum assessed as inhibition of fungal growth at 90 uM measured after 48 hr by 96-well microdilution assay; type: functional; conditions: read-out: GI
Outline: (§3)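 Initial three-point microdilution broth screen at final concentrations of 45, 90 and 135 µM, each in duplicate, against a conidial suspension adjusted photometrically to 1.0 × 10^6 conidia/mL. Growth was read as A620 at 0, 24, 48 and 72 h. Percent inhibition/stimulation means were pooled from two experiments replicated in time.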

[22] = tested on: Colletotrichum gloeosporioides; experiment: Growth stimulation of Colletotrichum gloeosporioides at 333 uM after 24 to 72 hr by 96-well microdilution assay; type: functional, organism-based; outline: as §1
[23] = tested on: Colletotrichum acutatum; experiment: Antifungal activity against Colletotrichum acutatum assessed as inhibition of fungal growth at 90 uM measured after 72 hr by 96-well microdilution assay; type: functional; conditions: read-out: GI; outline: as §3
[24] = tested on: Fusarium oxysporum; experiment: Growth stimulation of Fusarium oxysporum at 333 uM after 24 to 72 hr by 96-well microdilution assay; type: functional, organism-based; outline: as §1
[25] = tested on: Colletotrichum gloeosporioides; experiment: Growth stimulation of Colletotrichum gloeosporioides up to 100 uM after 24 to 72 hr by 96-well microdilution assay; type: functional, organism-based; outline: as §1
[26] = tested on: Colletotrichum fragariae; experiment: Growth stimulation of Colletotrichum fragariae at 333 uM after 24 to 72 hr by 96-well microdilution assay; type: functional, organism-based; outline: as §1
[27] = tested on: Colletotrichum fragariae; experiment: Growth stimulation of Colletotrichum fragariae up to 100 uM after 24 to 72 hr by 96-well microdilution assay; type: functional, organism-based; outline: as §1

SMILES | IC50 [1] | zone of inhibition at 20 µg/disc [2] | IC50 [3] | IC50 [4] | IC50 [5] | IC50 [6] | IC50 [7] | zone of inhibition at 20 µg/disc [8] | zone of inhibition at 80 µg/disc [9] | IC50 [10] | zone of inhibition at 20 µg/disc [11] | IC50 [12] | IC50 [13] | IC50 [14] | IC50 [15] | zone of inhibition at 80 µg/disc [16] | zone of inhibition at 80 µg/disc [17] | IC50 [18] | IC50 [19] | further results
CCCCCC(=O)/C=C\C=C\CCCCCCCC(=O)O | 270 µM | 4 mm | 38 µM | > 333 µM | > 333 µM | > 333 µM | 4.5 µM | 6 mm | 7 mm | 120 µM | 6 mm | > 333 µM | 160 µM | > 333 µM | 115 µM | 8 mm | 19 mm | > 333 µM | > 333 µM | 
O=C1C2CC=CCC2C(=O)N1SC(Cl)(Cl)Cl (centres undefined) [CAPTAN] | 3 µM |  | < 1 µM | 5.2 µM | 2.5 µM | 16 µM | 1.1 µM |  |  | 1.4 µM |  | 2.8 µM | 1.6 µM | 2.8 µM | < 1 µM |  |  | 4.7 µM | 2.1 µM | 
CCCCC/C=C\C=C\[C@@H](O)CCCCCCCC(=O)O | > 333 µM | 5 mm | 100 µM | > 333 µM | > 333 µM | > 333 µM | 10 µM | 6 mm | 7 mm | > 333 µM | 3 mm | > 333 µM | > 333 µM | > 333 µM | > 333 µM | 10 mm | 19 mm | > 333 µM | > 333 µM | growth inhibition (GI) [20]: Dose-dependent effect; growth inhibition (GI) [3]: Dose-dependent effect; inhibition of growth at 90 µM [21]: 79%; Activity [22]: inactive; inhibition of growth at 90 µM [23]: 37%; Activity [24]: Active; Activity [25]: Active; Activity [26]: inactive; Activity [27]: Active
CCCCC/C=C/C=C/C(=O)CCCCCCCC(=O)O | > 333 µM | 8 mm | 65 µM | > 333 µM | > 333 µM | > 333 µM | 23 µM | 4 mm | 7 mm | 90 µM | 6 mm | > 333 µM | 91 µM | > 333 µM | 110 µM | 6 mm | 17 mm | > 333 µM | > 333 µM | 
